Experiments:
[1] = Cytotoxicity against mouse RAW264.7 cells after 48 hrs by resazurin dye-based assay; assay type: cell-based
How it was run: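 RAW 264.7 cells seeded at 2 × 10⁴ per well in DMEM with 10% HIFBS and penicillin–streptomycin, 24 h preculture. Two-fold serial dilutions for 48 h at 37 °C, 5% CO₂. Resazurin (450 μM, 10 μL) added for 4 h in the dark, OD570/OD600 read. CC50 is the concentration reducing macrophage growth by 50%.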

Leishmania donovani [2] = assay: Antileishmanial activity against Leishmania donovani MHOM/ET/67/HU3 axenic amastigotes after 72 hrs by resazurin dye-based assay; assay type: functional, organism-based; details: MHOM/ET/67/HU3, 72 h
Leishmania donovani [3] = assay: Antileishmanial activity against Leishmania donovani MHOM/ET/67/HU3 intramacrophage amastigotes infected in mouse RAW264.7 cells after 48 hrs by SYBR green1 dye-based fluorescence assay; assay type: functional, organism-based; details: MHOM/ET/67/HU3, RAW264.7, 48 h
How it was run: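 RAW 264.7 macrophages (2 × 10⁴ per well, 24 h preculture) infected with axenic amastigotes at 16:1 parasite:macrophage for 24 h. Extracellular parasites then removed. Two-fold serial dilutions from 100 μM maximum in DMEM complete medium for 48 h. Cells lysed in Direct PCR Lysis Reagent with 3 freeze–thaw cycles and proteinase K 50 μg mL⁻¹ at 55 °C overnight. Extract mixed with SYBR Green I.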

[4] = Selectivity index, ratio of CC50 for mouse RAW264.7 cells to IC50 for Leishmania donovani MHOM/ET/67/HU3 intramacrophage amastigotes infected in mouse RAW264.7 cells; assay type: toxicity, cell-based; details: read-out: Ratio CC50/IC50
How it was run: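 Ratio of the RAW 264.7 CC₅₀ to the intramacrophage amastigote IC₅₀, both measured in this work.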

CC1=CC(=O)/C(=C(/C)Nc2ccc3cnn(Cc4ccc(C)cc4)c3c2)C(=O)O1
CC50 at 48 h [1]: > 100 µM | IC50 (Leishmania donovani [2]): > 100 µM | IC50 (Leishmania donovani [3]): > 100 µM

CC1=CC(=O)/C(=C(/C)Nc2ccc3cn(Cc4ccc(C)cc4)nc3c2)C(=O)O1
CC50 at 48 h [1]: > 100 µM | IC50 (Leishmania donovani [2]): 49.6 µM | IC50 (Leishmania donovani [3]): 57.4 µM

CCn1ncc2cc(N/C(C)=C3\C(=O)C=C(C)OC3=O)ccc21
CC50 at 48 h [1]: > 100 µM | IC50 (Leishmania donovani [2]): > 100 µM | IC50 (Leishmania donovani [3]): > 100 µM

CCn1cc2ccc(N/C(C)=C3\C(=O)C=C(C)OC3=O)cc2n1
CC50 at 48 h [1]: > 100 µM | IC50 (Leishmania donovani [2]): > 100 µM | IC50 (Leishmania donovani [3]): > 100 µM

CCn1nc(Cl)c2ccc(N/C(C)=C3\C(=O)C=C(C)OC3=O)cc21
CC50 at 48 h [1]: 6.23 µM | IC50 (Leishmania donovani [2]): 11 µM | IC50 (Leishmania donovani [3]): 6.5 µM | selectivity ratio [4]: 0.96

C=CCn1ncc2ccc(N/C(C)=C3\C(=O)C=C(C)OC3=O)cc21
CC50 at 48 h [1]: > 100 µM | IC50 (Leishmania donovani [2]): > 100 µM | IC50 (Leishmania donovani [3]): > 100 µM

C=CCn1ncc2cc(N/C(C)=C3\C(=O)C=C(C)OC3=O)ccc21
CC50 at 48 h [1]: > 100 µM | IC50 (Leishmania donovani [2]): > 100 µM | IC50 (Leishmania donovani [3]): > 100 µM

C=CCn1nc(Cl)c2ccc(N/C(C)=C3\C(=O)C=C(C)OC3=O)cc21
CC50 at 48 h [1]: > 100 µM | IC50 (Leishmania donovani [2]): > 100 µM | IC50 (Leishmania donovani [3]): > 100 µM

CC1=CC(=O)/C(=C(/C)Nc2ccc3c(Cl)n(Cc4ccc(C)cc4)nc3c2)C(=O)O1
CC50 at 48 h [1]: > 100 µM | IC50 (Leishmania donovani [2]): > 100 µM | IC50 (Leishmania donovani [3]): > 100 µM

CC1=CC(=O)/C(=C(/C)Nc2ccc3cnn(C)c3c2)C(=O)O1
CC50 at 48 h [1]: > 100 µM | IC50 (Leishmania donovani [2]): > 100 µM | IC50 (Leishmania donovani [3]): > 100 µM

CCn1cc2cc(N/C(C)=C3\C(=O)C=C(C)OC3=O)ccc2n1
CC50 at 48 h [1]: > 100 µM | IC50 (Leishmania donovani [2]): > 100 µM | IC50 (Leishmania donovani [3]): > 100 µM

C=CCn1cc2ccc(N/C(C)=C3\C(=O)C=C(C)OC3=O)cc2n1
CC50 at 48 h [1]: > 100 µM | IC50 (Leishmania donovani [2]): > 100 µM | IC50 (Leishmania donovani [3]): > 100 µM

CCn1nc2cc(N/C(C)=C3\C(=O)C=C(C)OC3=O)ccc2c1Cl
CC50 at 48 h [1]: 6.25 µM | IC50 (Leishmania donovani [2]): 2.48 µM | IC50 (Leishmania donovani [3]): 2.25 µM | selectivity ratio [4]: 2.77

CC1=CC(=O)/C(=C(/C)Nc2ccc3c(cnn3C)c2)C(=O)O1
CC50 at 48 h [1]: > 100 µM | IC50 (Leishmania donovani [2]): > 100 µM | IC50 (Leishmania donovani [3]): > 100 µM

CC1=CC(=O)/C(=C(/C)Nc2ccc3c(Cl)nn(Cc4ccc(C)cc4)c3c2)C(=O)O1
CC50 at 48 h [1]: > 100 µM | IC50 (Leishmania donovani [2]): 62.6 µM | IC50 (Leishmania donovani [3]): 49.9 µM

CC1=CC(=O)/C(=C(/C)Nc2ccc3c(Cl)nn(C)c3c2)C(=O)O1
CC50 at 48 h [1]: > 100 µM | IC50 (Leishmania donovani [2]): > 100 µM | IC50 (Leishmania donovani [3]): > 100 µM

CC1=CC(=O)/C(=C(/C)Nc2ccc3nn(C)cc3c2)C(=O)O1
CC50 at 48 h [1]: > 100 µM | IC50 (Leishmania donovani [2]): > 100 µM | IC50 (Leishmania donovani [3]): > 100 µM

CC1=CC(=O)/C(=C(/C)Nc2ccc3c(Cl)n(C)nc3c2)C(=O)O1
CC50 at 48 h [1]: 6.26 µM | IC50 (Leishmania donovani [2]): 11.9 µM | IC50 (Leishmania donovani [3]): 3.25 µM | selectivity ratio [4]: 1.92

CCn1ncc2ccc(N/C(C)=C3\C(=O)C=C(C)OC3=O)cc21
CC50 at 48 h [1]: > 100 µM | IC50 (Leishmania donovani [2]): > 100 µM | IC50 (Leishmania donovani [3]): > 100 µM

C[C@@H]1[C@H](O)[C@@H](C)/C=C/C=C/C=C/C=C/C=C/C=C/C=C/[C@H](O[C@@H]2O[C@H](C)[C@@H](O)[C@H](N)[C@@H]2O)C[C@@H]2O[C@](O)(C[C@@H](O)C[C@@H](O)[C@H](O)CC[C@@H](O)C[C@@H](O)CC(=O)O[C@H]1C)C[C@H](O)[C@H]2C(=O)O [AMPHOTERICIN B]
CC50 at 48 h [1]: 4.23 µM | IC50 (Leishmania donovani [3]): 0.115 µM
